Assay results taken from ChEMBL document CHEMBL3797060, “Discovery of 5-Chloro-1-(5-chloro-2-(methylsulfonyl)benzyl)-2-imino-1,2-dihydropyridine-3-carboxamide (TAK-259) as a Novel, Selective, and Orally Active α1D Adrenoceptor Antagonist with Antiurinary Frequency Effects: Reducing Human Ether-a-go-go-Related Gene (hERG) Liabilities” (J Med Chem, 2016).
pKi: −log10 of the molar value.

Experiments:
[1] = target: T1, Alpha-1D adrenergic receptor (Homo sapiens, UniProt P25100); test: Displacement of 7-methoxy-[3H]-prazosin from human alpha1D adrenergic receptor expressed in CHO-K1 cell membranes incubated for 60 mins by liquid scintillation counting analysis
T1 sequence (P25100 whole entry): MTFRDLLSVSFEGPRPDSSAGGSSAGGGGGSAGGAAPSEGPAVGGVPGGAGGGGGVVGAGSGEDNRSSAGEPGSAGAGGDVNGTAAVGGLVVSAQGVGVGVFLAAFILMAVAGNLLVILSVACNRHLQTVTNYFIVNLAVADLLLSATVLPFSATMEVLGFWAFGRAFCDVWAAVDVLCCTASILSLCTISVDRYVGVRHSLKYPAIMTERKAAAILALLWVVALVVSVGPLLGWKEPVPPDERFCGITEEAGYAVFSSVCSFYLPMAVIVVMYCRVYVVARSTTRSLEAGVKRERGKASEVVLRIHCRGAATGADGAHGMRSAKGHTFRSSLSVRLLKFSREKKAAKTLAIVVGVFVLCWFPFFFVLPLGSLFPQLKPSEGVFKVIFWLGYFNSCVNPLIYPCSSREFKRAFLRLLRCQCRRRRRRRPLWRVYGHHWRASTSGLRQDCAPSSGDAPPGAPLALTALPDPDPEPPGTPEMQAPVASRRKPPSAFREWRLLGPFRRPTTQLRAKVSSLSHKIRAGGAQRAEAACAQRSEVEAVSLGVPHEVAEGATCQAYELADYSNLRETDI
Summary of the method: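 CHO-K1 stable-line membranes (10 µg protein), 2.5 nmol/L ligand, Tris-HCl pH 7.5 with MgCl2, EDTA and 0.5% BSA, 12 compound concentrations, room temperature. Filtered and counted; nonspecific binding with 10 µmol/L phentolamine. IC50 by logistic regression, converted to Ki by Cheng-Prusoff with Kd 0.93 (α1A), 0.35 (α1B), 0.26 (α1D) nmol/L. Triplicate mean, 95% CI.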

hERG (KCNH2) = hERG (KCNH2) (Homo sapiens, UniProt Q12809); test: Inhibition of human ERG channel expressed in CHO cells assessed as peak tail current at 10 uM incubated for 5 mins by patch-clamp assay; type: cell-based; conditions: CHO cells expressing human ERG channel
Summary of the method: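 CHO cells stably expressing hERG, grown at 32 °C, 5% CO2 in Ham's F-12 with 10% FBS and 500 µg/mL Geneticin. Population patch clamp with PBS (Ca/Mg) outside, KCl/MgCl2/EGTA/HEPES pH 7.3 inside, amphotericin B perforation. Holding −80 mV, step to 40 mV 2 s, then −50 mV 2 s. Peak tail current taken before and after 5 min compound exposure, inhibition = 100 − post/pre×100, n = 3 or 4.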

Homo sapiens [2] = species: Homo sapiens; test: Selectivity ratio of Ki for human alpha1A adrenergic receptor to Ki for human alpha1D adrenergic receptor
Summary of the method: (§1)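 Membranes from CHO-K1 cells stably expressing human α1A, α1B or α1D receptors (10 µg protein) incubated 60 min at room temperature with 2.5 nmol/L 7-methoxy[3H]-prazosin and 12 compound concentrations in Tris-HCl pH 7.5 buffer with MgCl2, EDTA, 0.5% BSA. Bound counts taken after filtration; nonspecific binding defined with 10 µmol/L phentolamine.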

Homo sapiens [3] = species: Homo sapiens; test: Selectivity ratio of Ki for human alpha1B adrenergic receptor to Ki for human alpha1D adrenergic receptor; summary of the method: as §1
[4] = Volume of distribution at steady state in rat at 0.1 mg/kg, iv administered via cassette dosing by LC/MS/MS analysis; type: ADME, organism-based; conditions: in vivo, read-out: Vdss
Summary of the method: (§2)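 Cassette dosing iv at 0.1 mg/kg in DMA/1,3-butanediol (1:1) to fed rats. Blood collected after dosing and centrifuged to plasma, which was deproteinized and centrifuged; supernatant concentrations measured by LC/MS/MS.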

[5] = Total clearance in rat at 0.1 mg/kg, iv administered via cassette dosing by LC/MS/MS analysis; type: ADME, organism-based; conditions: in vivo; summary of the method: as §2
[6] = Cmax in rat at 1 mg/kg, po administered via cassette dosing by LC/MS/MS analysis; type: ADME, organism-based; parameters: dose 1 mg/kg, route oral; conditions: in vivo
Summary of the method: (§3)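 Fed rats dosed orally at 1 mg/kg as 0.5% methylcellulose suspension by cassette dosing; bioavailability also uses an iv arm of 0.1 mg/kg in DMA/1,3-butanediol (1:1). Plasma obtained from blood by centrifugation, deproteinized, and measured by LC/MS/MS. Values are averages of three rats.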

[7] = AUC in rat at 1 mg/kg, po administered via cassette dosing by LC/MS/MS analysis; type: ADME, organism-based; conditions: in vivo; summary of the method: as §3
[8] = Mean residence time in rat at 1 mg/kg, po administered via cassette dosing by LC/MS/MS analysis; type: ADME, organism-based; conditions: in vivo; summary of the method: as §3
[9] = Oral bioavailability in rat at 1 mg/kg administered via cassette dosing by LC/MS/MS analysis; type: ADME, organism-based; conditions: in vivo; summary of the method: as §3
Urinary bladder = test: Inhibition of (R)-(-)-phenylephrine hydrochloride-induced contractions in Wistar rat bladder with outlet obstruction treated every 30 minutes post (R)-(-)-phenylephrine hydrochloride challenge; type: functional; conditions: for IC30: 0.5 h
Rattus norvegicus [10] = test: Inhibition of nonvoiding contractions during urinary storage phase in iv dosed Wistar rat with bladder outlet obstruction after 10 mins by cystometrogram; type: functional; conditions: for ED50: read-out: ID50 (the source's name)
Rattus norvegicus [11] = test: Reduction of urinary frequency in po dosed Sprague-Dawley rat with cyclophosphamide-induced cystitis assessed as increased voiding intervals administered at voiding intervals less <7.2 mins measured after 5 to 35 mins by cystometrogram; type: functional; conditions: Urine, read-out: MED

Sequence of hERG (KCNH2) (Q12809 whole entry): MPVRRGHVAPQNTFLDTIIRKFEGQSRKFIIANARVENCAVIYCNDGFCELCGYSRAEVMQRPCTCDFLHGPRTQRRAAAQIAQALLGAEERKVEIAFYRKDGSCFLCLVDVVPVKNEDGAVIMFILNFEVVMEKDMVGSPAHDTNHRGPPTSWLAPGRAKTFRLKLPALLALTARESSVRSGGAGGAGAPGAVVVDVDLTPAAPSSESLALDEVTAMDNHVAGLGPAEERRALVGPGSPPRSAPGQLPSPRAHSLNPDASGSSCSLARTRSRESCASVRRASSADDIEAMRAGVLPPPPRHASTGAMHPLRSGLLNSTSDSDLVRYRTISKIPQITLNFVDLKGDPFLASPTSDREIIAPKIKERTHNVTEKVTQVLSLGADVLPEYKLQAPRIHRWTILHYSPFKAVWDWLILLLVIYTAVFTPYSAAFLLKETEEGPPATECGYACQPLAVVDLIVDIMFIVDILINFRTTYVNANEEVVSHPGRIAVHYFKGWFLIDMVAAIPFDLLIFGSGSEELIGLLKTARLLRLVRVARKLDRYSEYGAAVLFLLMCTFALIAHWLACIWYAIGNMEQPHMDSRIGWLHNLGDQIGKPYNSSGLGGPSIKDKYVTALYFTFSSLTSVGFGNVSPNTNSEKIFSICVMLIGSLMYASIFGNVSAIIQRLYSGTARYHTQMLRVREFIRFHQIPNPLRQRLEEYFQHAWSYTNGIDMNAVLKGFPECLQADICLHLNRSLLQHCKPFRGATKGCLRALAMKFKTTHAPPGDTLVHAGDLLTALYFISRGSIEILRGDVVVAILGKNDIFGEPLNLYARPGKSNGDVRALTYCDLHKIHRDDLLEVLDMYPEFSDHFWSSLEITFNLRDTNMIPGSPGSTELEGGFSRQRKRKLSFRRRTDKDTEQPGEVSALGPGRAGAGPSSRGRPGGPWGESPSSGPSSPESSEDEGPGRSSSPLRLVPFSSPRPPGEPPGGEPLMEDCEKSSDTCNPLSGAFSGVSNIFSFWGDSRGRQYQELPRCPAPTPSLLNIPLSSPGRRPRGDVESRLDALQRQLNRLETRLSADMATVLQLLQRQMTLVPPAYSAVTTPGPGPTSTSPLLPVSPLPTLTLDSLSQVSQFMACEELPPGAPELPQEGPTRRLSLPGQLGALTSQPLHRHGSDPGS

Row | SMILES | pKi [1] | inhibition at 5 min, 10 µM (hERG (KCNH2)) [%] | other results
1 | C[C@@H](c1cccc(C#N)c1)n1cc(Cl)cc(C(N)=O)c1=N [(S)-9s] | 6.89 | 57 | 
2 | CS(=O)(=O)c1cccc(Cn2cc(Cl)cc(C(N)=O)c2=N)c1 | 7.28 |  | 
3 | N=c1c(C(N)=O)cc(Cl)cn1CCCc1ccccc1 | 7.27 |  | 
4 | N=c1c(C(N)=O)cc(Cl)cn1Cc1cccnc1 | 6.60 |  | 
5 | N=c1c(C(N)=O)cc(Cl)cn1Cc1cccc(C(N)=O)c1 | 7.59 |  | 
6 | CS(=O)(=O)c1ccc(Cl)cc1Cn1cc(Cl)cc(C(N)=O)c1=N | 8.96 | 16 | Ratio Ki (Homo sapiens [2]): 200; Ratio Ki (Homo sapiens [3]): 800; Vd [4]: 4.43 L/kg; clearance [5]: 39.9 mL/min/kg; Cmax [6]: 60.2 ng/mL; AUC [7]: 358 ng·h/mL; MRT [8]: 4.53 h; bioavailability [9]: 84.5%; inhibition (Urinary bladder): Dose-dependent effect; IC30 (Urinary bladder): 12 nM; inhibition (Rattus norvegicus [10]): Dose-dependent effect; ED50 (Rattus norvegicus [10]): 1.3 µg/kg; minimal effective dose (Rattus norvegicus [11]): 10 µg/kg
7 | CC(C)(C)Cn1cc(Cl)cc(C(N)=O)c1=N | 6.09 |  | 
8 | N=c1c(C(N)=O)cccn1Cc1ccccc1 | 6.06 |  | 
9 | CC(c1cccc(Cl)c1)n1cc(Cl)cc(C(N)=O)c1=N (stereo not drawn) | 9.18 | 48 | 
10 | CN(C)C(=O)c1cc(Cl)cn(Cc2ccccc2)c1=N | < 6.03 |  | 
11 | N#Cc1cc(Cl)cc(Cn2cc(Cl)cc(C(N)=O)c2=N)c1 | 9.07 | 71 | 
12 | CCNC(=O)c1cc(Cl)cn(Cc2ccccc2)c1=N | < 6.03 |  | 
13 | N=c1c(C(N)=O)cc(Cl)cn1Cc1ccccn1 | 6.38 |  | 
14 | N=c1c(C(N)=O)cc(Cl)cn1Cc1ccc(C(N)=O)c(Cl)c1 | 7.19 | 10 | 
15 | Cc1cccc(Cn2cc(Cl)cc(C(N)=O)c2=N)c1 | 8.12 |  | 
16 | CC(c1cccc(C#N)c1)n1cc(Cl)cc(C(N)=O)c1=N (stereo not drawn) | 8.47 | 32 | 
17 | CS(=O)(=O)c1cc(Cl)cc(Cn2cc(Cl)cc(C(N)=O)c2=N)c1 | 8.32 | 14 | 

Row | SMILES | pKi [1] | inhibition at 5 min, 10 µM (hERG (KCNH2)) [%] | other results
18 | CS(=O)(=O)c1ccc(Cn2cc(Cl)cc(C(N)=O)c2=N)cc1Cl | 8.03 | 13 | 
19 | N#Cc1ccc(Cl)cc1Cn1cc(Cl)cc(C(N)=O)c1=N | 8.07 | 59 | 
20 | N=c1c(C(N)=O)cc(Cl)cn1Cc1ccccc1Cl | 7.41 |  | 
21 | N=c1c(C(N)=O)cc(Br)cn1Cc1ccccc1 | 6.80 |  | 
22 | CC(c1cccc(S(C)(=O)=O)c1)n1cc(Cl)cc(C(N)=O)c1=N (stereo not drawn) | 7.82 | 19 | 
23 | NC(=O)c1cc(Cl)cn(Cc2ccccc2)c1=O | < 6.03 |  | 
24 | N=c1c(C(N)=O)cc(Cl)cn1-c1ccccc1 | < 6.03 |  | 
25 | C[C@H](c1cccc(C#N)c1)n1cc(Cl)cc(C(N)=O)c1=N [(R)-9s] | 8.80 | 25 | Ratio Ki (Homo sapiens [2]): > 1700; Ratio Ki (Homo sapiens [3]): > 750; Vd [4]: 4.68 L/kg; clearance [5]: 39.2 mL/min/kg; Cmax [6]: 142 ng/mL; AUC [7]: 368 ng·h/mL; MRT [8]: 3.14 h; bioavailability [9]: 86%; inhibition (Urinary bladder): Dose-dependent effect; IC30 (Urinary bladder): 15 nM; inhibition (Rattus norvegicus [10]): Dose-dependent effect; ED50 (Rattus norvegicus [10]): 4.4 µg/kg; minimal effective dose (Rattus norvegicus [11]): 10 µg/kg
26 | N=c1c(C(N)=O)cc(Cl)cn1CCc1ccccc1 | 7.80 |  | 
27 | N#Cc1cccc(Cn2cc(Cl)cc(C(N)=O)c2=N)c1 | 8.00 |  | 
28 | N#Cc1ccc(Cn2cc(Cl)cc(C(N)=O)c2=N)cc1Cl | 7.96 | 74 | 
29 | N=c1c(C(N)=O)cc(Cl)cn1Cc1cc(Cl)cc(C(N)=O)c1 | 8.43 | 13 | Ratio Ki (Homo sapiens [2]): > 730; Ratio Ki (Homo sapiens [3]): > 320; Vd [4]: 3.21 L/kg; clearance [5]: 47.2 mL/min/kg; Cmax [6]: 3.2 ng/mL; AUC [7]: 10.8 ng·h/mL; MRT [8]: 2.47 h; bioavailability [9]: 3%
30 | CCOc1ccccc1OCCN[C@H](C)Cc1ccc(OC)c(S(N)(=O)=O)c1 |  |  | Ratio Ki (Homo sapiens [2]): 0.7; Ratio Ki (Homo sapiens [3]): 11
31 | N=c1c(C(N)=O)cc(Cl)cn1Cc1cccc(Cl)c1 | 8.59 | 47 | 
32 | N=c1c(C(N)=O)cc(Cl)cn1Cc1ccco1 | 6.80 |  | 
33 | COc1cccc(Cn2cc(Cl)cc(C(N)=O)c2=N)c1 | 8.06 |  | 
34 | N=c1c(C(N)=O)cc(Cl)cn1Cc1ccc(Cl)cc1 | 7.64 |  | 
